Screening results: PubChem, several laboratories
GRK2 inh = blocks RNA aptamer binding to human GRK2. bead flow cytometry, FAM-aptamer displacement from GRK2. inhibition of aptamer binding, % at 10 µM. 330,000 compounds, 0.59% hits;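 active = inhibition of aptamer binding above 40%, roughly 3 SD of noise, on plates passing a quality check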;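 note: median bead fluorescence of bound FAM aptamer so fluorescent compounds give negative values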
proCasp3 act = activates human procaspase-3; AID 463141; activation, % at 8.5 µM; P42574; 330,000 compounds, 0.11% hits; recombinant procaspase-3 D3A, Ac-DEVD-pNA absorbance 405 nm;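 active = activation above the mean of all tested compounds plus 3 SD, cut at about 21% in these data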;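 note: 0% = DMSO alone and 100% = DMSO wells spiked with extra 5 µM PC-3 D3A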
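Assay system: Autoprocessing-dead procaspase-3 D3A mutant enzyme; also added: Ac-DEVD-pNA; doses: one concentration, 8.5 µM nominal, 0.8% DMSO; times: 1 h compound preincubation, 2 h substrate hydrolysis at 25 °C; technique: 405 nm absorbance of p-nitroaniline, reads at 0 and 120 min; measure: % activation between DMSO and enzyme-spiked controls; repeats: single replicate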
procasp7 counter = counter-screen for procaspase-3 activators: activators of human procaspase-7 | P55210 | 330,000 compounds, 0.093% hits | recombinant procaspase-7, Ac-DEVD-pNA absorbance 405 nm; D23A/D198A/D206A triple mutant, cannot self-cleave; scale: DMSO 0, 5 µM enzyme 100 | activation, % at 8.5 µM;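 active = percent activation above the screen-wide mean plus 3 SD, cut at about 25% in these data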
Target sequence (P55210 whole entry D23A/D198A/D206A): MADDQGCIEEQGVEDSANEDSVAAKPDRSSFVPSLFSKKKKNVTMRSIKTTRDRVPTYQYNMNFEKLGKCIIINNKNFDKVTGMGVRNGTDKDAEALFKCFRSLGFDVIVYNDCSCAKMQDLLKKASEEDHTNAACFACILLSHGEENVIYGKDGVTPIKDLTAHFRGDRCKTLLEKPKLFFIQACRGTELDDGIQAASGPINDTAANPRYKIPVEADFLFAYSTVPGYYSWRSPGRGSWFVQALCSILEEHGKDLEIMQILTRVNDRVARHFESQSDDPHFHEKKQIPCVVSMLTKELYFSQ
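Replicates: singlicate. Assay system: Procaspase-7 triple mutant (PC-7 D3A). Signal: 405 nm absorbance of p-nitroaniline. Times: 1 h preincubation, 2 h reaction. Buffer or medium: Zinc-free HEPES pH 7.4 with 300 mM NaCl, 0.01% Triton X-100. Also added: DEVD-pNA substrate. Benchmarks: DMSO wells as 0%, DMSO with 5 µM added PC-7 as 100%.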
CaV13 FRET inh = Disruptors of the CACNA1D IQ motif to Ca2+-dependent inactivation inhibitor domain association, primary screening, Förster resonance energy transfer in intact living …. HEK cells, CFP/YFP FRET ICDI-IQ, plate reader, 10 min; percent FRET-ratio fall versus neutral wells. inhibition, % at 12.3 µM. 340,000 compounds, 0.098% hits. AID 743397;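 active = mean replicate inhibition of at least 30% and at least 1% of replicates passing that level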;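 note: 0% = median of the neutral control wells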
aDG glyco up = alpha-DG glycosylation activation; Pro5-aDG cells, alpha-DG glycosylation AlphaScreen (IIH6); 0% Pro5, 100% B10-LARGE cell signal; activation, % at 10 µM; 360,000 compounds, 0.22% hits; AID 624168;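 active = activation of at least 8% versus controls, or a plate z-score of at least 8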;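 note: Pro5 are CHO cells carrying HIG-tagged alpha-DG that lacks glycosylation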
T cell HTS = T cell immune modulators affecting CD8 T cell-vesicle binding. response (vesicle binding), % at 7 µM. 330,000 compounds, 0.068% hits. 2C CD8+ T cell-vesicle binding, flow cytometry; stronger effect = lower value. AID 2052;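 active = response, share of CD8 T cells binding vesicles, and their 90th percentile fluorescence all below set limits, cut at about 80% in these data, passing the limit was not always enough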;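 note: values below 100% mean blocked vesicle binding to the CD8+ T cells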
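Material: 2C TCR transgenic mouse naive CD8+ T cells, MACS-purified. Also added: QL9-charged Drosophila Ld/ICAM-1/B7-1 vesicles. Timing: binding 1.5 h at 37 °C. Measured by: high-throughput flow cytometry with anti-B7-1 and anti-CD8 staining. Read-out: percent CD8+ FL2 mean versus row control. Controls: Unloaded micro-vesicles (low), QL9 vesicles with 0.7% DMSO (high).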
proCasp7 act trip = activates human procaspase-7, counter-screen for procaspase-3 activators | AID 488941 | recombinant procaspase-7, Ac-DEVD-pNA absorbance; asp23/198/206-to-Ala mutant, cannot self-cleave | activation, % at 8.5 µM | 210 tested, under 10 active | shares compounds with proCasp3 act;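 active = mean activation above a set limit taken from an earlier procaspase-7 screen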;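 note: 0% = DMSO wells and 100% = DMSO plus 5 µM procaspase-7 enzyme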
procasp3 conf = confirmation of human procaspase-3 activators | shares compounds with proCasp3 act | recombinant PC-3 D3A, Ac-DEVD-pNA absorbance 405 nm; 100% is higher-enzyme control | activation, % at 8.5 µM | 210 compounds, 10% hits | AID 488954;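 active = mean activation above a set limit carried over from the earlier primary screen, cut at about 22% in these data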
The depositor's hits bear a star; x = not tested or not shown; ! = not confirmed by another sample. An excerpt weighted towards active compounds, which were near 1.1% of everything screened.

SMILES | GRK2 inh | proCasp3 act | procasp7 counter | CaV13 FRET inh | aDG glyco up | T cell HTS | others
CC(C)OP(=O)(O)NC(=O)c1ccccc1 | 0 | 3 | 1 | 167* | 0 | 383
COCCCn1c(N)c(C(=O)NCCC(C)C)c2nc3ccccc3nc21 | 0 | 32* | 12 | -2 | 1 | 357 | proCasp7 act trip=-21;procasp3 conf=-14
NC(Cc1cc(O)c(O)cc1O)C(=O)O (stereo unspecified) | 71* | 0 | -8 | x | x | 330
Clc1cc(Cl)cc(CN2Cc3cc(Br)ccc3-n3nncc3C2)c1 | x | x | x | -3 | x | x
N#CC1=C(N)Oc2cc(O)ccc2C1c1ccc2c(c1)OCO2 (stereo unspecified) | 1 | -8 | 2 | 144* | -1 | 135
CCOc1ccc(-n2c(O)c(C=Nc3ccc(N(CC)CC)cc3)c(=O)[nH]c2=O)cc1 | 3 | -3 | -9 | x | 0 | 444
c1cc2c(cc1[C@H]1OC[C@H]3[C@@H]1CO[C@H]3c1ccc3c(c1)OCO3)OCO2 | 2 | 6 | 4 | 11 | 0 | 166
CCOP(=O)(OCC)C(NC(=O)c1ccccc1)C(Cl)(Cl)Cl (stereo unspecified) | 1 | 0 | 8 | -5 | 0 | 217
Cc1cccc2nc(-c3ccccc3)c(-c3ccc(CN4CCC(n5c(=O)[nH]c6cc(Cl)ccc65)CC4)cc3)nc12 | x | x | x | -14 | x | x
O=C1NC(=S)N(c2ccccc2)C(=O)/C1=C/c1ccco1 | 43* | -22 | -10 | -3 | 0 | 356
CN1CC[C@@H]2CN[C@H](c3ccccc3Br)C[C@@H]21 | x | x | x | -4 | x | x
CCN(CC)c1ccc(N=Cc2c(O)n(-c3ccccc3)c(=O)[nH]c2=O)cc1 | 100* | -15 | -24 | -27 | 0 | 220
Cc1ccc(N2Cc3ccccc3-n3nncc3C2)cc1 | x | x | x | -2 | x | x
O=c1[nH]c(O)c(C=Nc2ccccc2[N+](=O)[O-])c(=O)[nH]1 | 58* | -12 | -17 | x | x | 175
CC(=O)c1cn(Cc2ccccc2C#N)c2ccccc12 | 0 | 1 | 8 | -4 | 7.5* | 361
N#Cc1ccc2nc(-c3ccc(CN4CCC(n5c(=O)[nH]c6cc(Cl)ccc65)CC4)cc3)c(-c3ccccc3)nc2c1 | x | x | x | -15 | x | x
CCCCn1c(N)c(C(=O)NCc2cccs2)c2nc3ccccc3nc21 | 1 | 46* | -5 | -2 | 1 | 168 | proCasp7 act trip=-20;procasp3 conf=-14
O=C(O)c1cccc(N=Nc2c(O)[nH]c(=O)[nH]c2=O)c1 | 0 | 9 | -3 | -1 | 0 | 47*
N#Cc1ccc(NC(=S)N2Cc3ccc(Br)cc3-n3nncc3C2)cc1 | x | x | x | -4 | x | x
CN(C)[C@@H]1C(=O)C(C(N)=O)=C(O)[C@@]2(O)C(=O)C3=C(O)c4c(O)cccc4[C@@](C)(O)[C@H]3[C@H](O)[C@@H]12 | 57*! | 0 | -16 | -5 | 0 | 401
CN(C)[C@@H]1C(=O)C(C(N)=O)=C(O)[C@@]2(O)C(=O)C3=C(O)c4c(O)cccc4[C@@](C)(O)C3C[C@@H]12 (stereo partly specified) | 3 | 0 | -2 | -5 | 0 | 191
Clc1ccc(COC(Cn2ccnc2)c2ccc(Cl)cc2Cl)c(Cl)c1 (stereo unspecified) | 1 | 6 | 0 | -4 | 0 | 0.0*!
COCCOC(=O)c1c(N)n(Cc2ccccc2)c2nc3ccccc3nc12 | 0 | -3 | -6 | -3 | 2 | 177
